The text below walks through data of ChEMBL document CHEMBL1144139, “Immunosuppressive diterpenoids from Tripterygium wilfordii” (1999).

Type in all cases: functional
The subject of experiment [1] is PBMC. Description: Immunosuppressive activity against human PBMC assessed as inhibition of LPS-induced IL1-beta production at 10 ug/ml after 24 hrs by ELISA. In outline: (§1)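 Heparinized whole blood from healthy volunteers, diluted to 30% in RPMI-1640 with penicillin/streptomycin, was mixed in equal volumes with LPS solution (3 µg/mL) and sample (3 mg/mL DMSO stock diluted 1:100; DMSO-only control). Incubated at 37 °C, 5% CO2. Supernatant cytokines measured by ELISA. Inhibition (%) = […] versus solvent control.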
In general terms: In an ELISA, binding on a coated surface is turned into a signal by an enzyme label.

The subject of experiment [2] is PBMC. In words: Immunosuppressive activity against human PBMC assessed as inhibition of LPS-induced IL2 production at 10 ug/ml after 24 hrs by ELISA. In outline:
as §1

Experiment [3] deals with PBMC. Description: Immunosuppressive activity against human PBMC assessed as inhibition of LPS-induced IL8 production at 10 ug/ml after 24 hrs by ELISA. An outline of the steps:
as §1

In experiment [4] the test system is PBMC. In words: Immunosuppressive activity against human PBMC assessed as inhibition of LPS-induced IFN-gamma production at 10 ug/ml after 24 hrs by ELISA. In outline:
as §1

Experiment [5] concerns PBMC. In words: Immunosuppressive activity against human PBMC assessed as inhibition of LPS-induced IL4 production at 10 ug/ml after 24 hrs by ELISA. In outline:
as §1

In experiment [6] the test system is PBMC. Description: Immunosuppressive activity against human PBMC assessed as inhibition of LPS-induced TNFalpha production at 10 ug/ml after 24 hrs by ELISA. In outline:
as §1

In experiment [7] the test system is PBMC. Description: Immunosuppressive activity against human PBMC assessed as inhibition of LPS-induced TNFalpha production at 0.3 ug/ml after 24 hrs by ELISA.
In experiment [8] the test system is PBMC. In words: Immunosuppressive activity against human PBMC assessed as inhibition of LPS-induced IFN-gamma production at 0.3 ug/ml after 24 hrs by ELISA.
In experiment [9] the test system is PBMC. In words: Immunosuppressive activity against human PBMC assessed as inhibition of LPS-induced IL1-beta production at 0.3 ug/ml after 24 hrs by ELISA.
In experiment [10] the test system is PBMC. In words: Immunosuppressive activity against human PBMC assessed as inhibition of LPS-induced IL2 production at 0.3 ug/ml after 24 hrs by ELISA.
Experiment [11] concerns PBMC. In words: Immunosuppressive activity against human PBMC assessed as inhibition of LPS-induced IL4 production at 0.3 ug/ml after 24 hrs by ELISA.
For experiment [12], the system named is PBMC. In words: Immunosuppressive activity against human PBMC assessed as inhibition of LPS-induced IL8 production at 0.3 ug/ml after 24 hrs by ELISA.

Activity calls are given as the source filed them. The rule behind the calls is not given here.

Consider `C[C@@]12CCC[C@@](C)(C(=O)O)[C@@H]1CC[C@@]13C[C@@H](CC[C@H]12)[C@](C)(O)C3`, for which the result in experiment [1], in experiment [2], in [3], in experiment [4], in experiment [5] and in experiment [6] was inactive.
A word on the inhibition: it is the relative decrease from the control value, in per cent. Consider `C=C[C@]1(C)CC[C@@H]2[C@@]3(C)CCC[C@@](C)(C(=O)O)[C@@H]3CC[C@@]2(C)O1`, for which the inhibition at 10 µg/mL worked out at 36.1% in experiment [1]; 100% in [2]; 65.2% in experiment [3]; 94% in experiment [4]; 95.4% in [5]; 49.9% in experiment [6].
Regarding `C[C@@]1(O)C[C@@]23CC[C@H]4[C@@]5(CCC[C@]4(C)C(=O)OC5)[C@@H]2CC[C@H]1C3` [TRIPTERIFORDIN], the inhibition at 10 µg/mL in [1] worked out at 75.7%; in experiment [2], 97.9%; in [3], 96.6%; in experiment [4] it was 98.6%; in experiment [5], 95.7%; in experiment [6], 76.8%.
Regarding `C=C1C[C@H]2[C@@](C)(CO)C(=O)CC[C@]2(C)c2c(O)cc(C(C)C)c(OC)c21`, the result in experiment [1], in experiment [2], in [3], in [4], in experiment [5] and in [6] was inactive.
With `C=C1C[C@H]2[C@@](C)(CO)[C@@H](O)CC[C@]2(C)C2=C1C(=O)C(C(C)C)=CC2=O` [TRIPTOQUINONE C], the inhibition at 10 µg/mL is 16.4% in experiment [1]; 64% in experiment [2]; -24.6% in [3]; 89% in [4]; 66.4% in experiment [5]; -29.5% in experiment [6].
With `CC(C)c1ccc2c(c1)C(=O)C[C@H]1[C@@](C)(CO)C(=O)CC[C@]21C` [TRIPTOBENZENE N], the inhibition at 10 µg/mL is 37.9% in experiment [1]; 64.5% in experiment [2]; 15.4% in [3]; 42.3% in [4]; -52.2% in [5]; 13.3% in [6].
As to `C[C@@]12CCC[C@@](C)(C(=O)O)[C@@H]1CC[C@@]13C[C@@H](CC[C@H]12)[C@@H](CO)C3`, the inhibition at 10 µg/mL in experiment [1] was -6.1%; in experiment [2], 35%; in [3], 4.2%; in [4], 34%; in [5] it was 56.2%; in experiment [6], 0%.
Take `CC(C)c1ccc2c(c1)CC[C@H]1[C@@](C)(CO)[C@@H](O)CC[C@]21C`: the result in experiment [1], in [2], in [3], in [4], in [5] and in experiment [6] was inactive.
For the compound `C=C1C[C@H]2[C@@](C)(CO)C(=O)CC[C@]2(C)c2cc(O)c(C(C)C)cc21` [TRIPTOBENZENE M], the inhibition at 10 µg/mL is 13.5% in experiment [1]; 55.6% in [2]; -29.1% in experiment [3]; 54.1% in [4]; 40.1% in [5]; 7.5% in experiment [6].
Regarding `C[C@]12C=CC(=O)C=C1CC[C@@H]1[C@@H]2[C@@H](O)C[C@@]2(C)[C@H]1CC[C@]2(O)C(=O)CO` [PREDNISOLONE], the inhibition at 0.3 µg/mL in experiment [7] turned out to be 88.5%; in experiment [8], 95.4%; in experiment [9], 88.5%; in experiment [10], 93.9%; in [11], 96.1%; in experiment [12] it was 90.3%.
